Published values gathered from unrelated publications.
Protocols differ between the studies behind these lines.
Medium: plasma

COc1ccc2c(Cc3ccccc3F)c3n(c(=O)c2c1OC)CCc1cc2c(cc1-3)OCO2
AUC(0-t) (rat; oral; 5 mg/kg): 3470 ng·h/mL

Cc1c(-c2ccccc2)cccc1N1C(=O)c2cc(CN[C@H](C(=O)O)C(C)O)c(OCc3cccc(C#N)c3)cc2C1=O (stereo partly shown)
AUC(0-t) (Sprague-Dawley rat; oral; 50 mg/kg): 75 ng·h/mL

COc1ccc(C(C)=O)c(O)c1
AUC(0-t) (male Sprague-Dawley rat; oral; 100 mg/kg): 33600 ng·h/mL

N#Cc1ccc(Nc2nc(N)cc(Oc3c(F)cc(-c4ccc(C#N)cc4)cc3F)n2)cc1
AUC(0-t) (Sprague-Dawley rat; intravenous; 1 mg/kg): 302 ng·h/mL

C[C@H](Nc1ncnc2[nH]cnc12)c1cc2cccc(Cl)c2c(=O)n1-c1ccccc1
AUC(0-t) (male Wistar rat; oral; 25 mg/kg; single dose): 9340 ng·h/mL

C#Cc1cccc(Nc2ncnc3cc(OCCOC)c(OCCOC)cc23)c1
AUC(0-t) (male Sprague-Dawley rat; oral; 12 mg/kg; single dose): 9250 ng·h/mL

Cc1nc(-c2cnc(NC(C)C)n(C)c2=O)ccc1Oc1ccnc(-c2cnn(C)c2)c1
AUC(0-t) (male Sprague-Dawley rat; intravenous; 1 mg/kg): 21500 ng·h/mL

CCc1cc(C(=O)NC)c2nccc(N3CCc4c(cc(Cn5ccnc5)cc4-c4cn(C)nc4C(F)(F)F)C3=O)c2c1
AUC(0-t) (male Sprague-Dawley rat; oral; 50 mg/kg; single dose): 11100 ng·h/mL

CCOC(=O)[C@@]12C[C@@H]1[C@@H](n1ccc3c(NC)nc(C#Cc4ccc(Cl)s4)nc31)[C@H](O)[C@@H]2O
AUC(0-t) (male Sprague-Dawley rat; oral; 10 mg/kg): 361 ng·h/mL

CCc1cc(OC)c2nccc(N3CCc4c(cc(Cn5ccnc5)cc4-c4cn(C)nc4C(F)(F)F)C3=O)c2c1
AUC(0-t) (male Sprague-Dawley rat; oral; 50 mg/kg): 10300 ng·h/mL

COc1nc(-c2cc(C)c(N[C@@H](C)c3cc(F)cc(F)c3)nn2)ccc1-n1cnc(C)c1
AUC(0-t) (male Sprague-Dawley rat; oral; 5 mg/kg; single dose): 31900 ng·h/mL

C=CC(=O)N1CC2CC(n3nc(-c4ccc(C(=O)Nc5ccccn5)cc4)c4c(N)ncnc43)CC2C1 (stereo not shown)
AUC(0-t) (male Wistar rat; oral; 30 mg/kg): 4720 ng·h/mL

O=C(Nc1cc(F)c(F)c(F)c1)c1ccc(F)c(S(=O)(=O)NCc2cccc(B(O)O)c2)c1
AUC(0-t) (male Sprague-Dawley rat; intravenous; 2 mg/kg): 242 ng·h/mL
